Source: PubChem BioAssay
CYP2C9 inh = blockers of cytochrome P450 2C9 activity – biochemical, luminescence, ADME assay, primary screen; CYP2C9 Supersomes, luciferin-H conversion; inhibition, % at 5 µM; hit rate 20% among 96,000; AID 777, 2007;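 active = blocking of liver enzyme CYP2C9 beyond about 50% at 5 µM, limit read from the data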
CYP2C19 inhib = blockers of cytochrome P450 2C19 activity – biochemical, luminescence, ADME assay, primary screen. P33261. CYP2C19 Supersomes, luciferin-H EGE luminescence, 30 min. inhibition, % at 5 µM. hit rate 21% among 96,000. AID 778, 2007;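 active = CYP2C19 inhibition above a set limit at 5 µM in the primary screen, cut at about 50% in these data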;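 also: plate controls were negative control wells for no effect and 2.5 mM tranylcypromine positive control for full effect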
Target sequence (P33261 whole entry, looked up): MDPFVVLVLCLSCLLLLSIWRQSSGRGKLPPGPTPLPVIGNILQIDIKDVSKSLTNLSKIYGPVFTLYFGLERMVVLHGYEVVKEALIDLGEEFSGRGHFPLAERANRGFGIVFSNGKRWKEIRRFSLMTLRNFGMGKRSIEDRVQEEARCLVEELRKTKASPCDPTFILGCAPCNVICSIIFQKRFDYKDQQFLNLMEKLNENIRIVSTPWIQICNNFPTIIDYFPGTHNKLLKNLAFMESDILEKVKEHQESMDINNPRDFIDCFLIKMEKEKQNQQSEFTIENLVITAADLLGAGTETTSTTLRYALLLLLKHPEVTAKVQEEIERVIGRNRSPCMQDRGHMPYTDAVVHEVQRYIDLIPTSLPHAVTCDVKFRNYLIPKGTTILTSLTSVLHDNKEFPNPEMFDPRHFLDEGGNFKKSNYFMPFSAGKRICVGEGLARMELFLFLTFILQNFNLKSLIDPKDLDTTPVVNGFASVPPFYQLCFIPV
CYP2C9 activ = human CYP2C9 activators, primary screen, biochemical, luminescence; Cytochrome P450 2C9 (Homo sapiens), P11712; recombinant CYP2C9, luciferin-H conversion; active compounds read high; factor 1 = untreated enzyme, 0 = blocked; hit rate 1.4% among 96,000; activation factor at 5 µM; AID 1024, 2008;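 active = activation factor of 2 or more for CYP2C9 at a 5 µM dose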;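 also: 0 = sulfaphenazole-blocked wells and 1 = vehicle-only wells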
CYP2C19 activ = human CYP2C19 activators, primary screen, biochemical, luminescence; 96,000 tested, under 10 active; activation factor at 5 µM; AID 1025, 2008; Cytochrome P450 2C19 (Homo sapiens), P33261; recombinant CYP2C19, luciferin-H EGE luminescence; active compounds read high; 0 = fully inhibited enzyme, 1 = untreated enzyme;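 active = activation factor of at least 2 at 5 µM in the primary screen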;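 also: 0 = wells with 2.5 mM tranylcypromine and 1 = vehicle-only wells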
Cav32 inh = Cav3.2 calcium influx blockers – cell-based, Fluo-4 calcium fluorescence, FDSS, MLSMR library, primary screen. AID 449739, 2010. hit rate 4% among 100,000. Cav3.2-expressing cells; active compounds read low. Voltage-dependent T-type calcium channel subunit alpha-1H (Homo sapiens), O95180. B-score at 10 µM;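 active = single-dose well whose peak fluorescence ratio is a statistical outlier from its plate by either plate-standardised score or position-corrected B-score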
Rev-RRE block = HIV-1 Rev-RRE binding inhibitors, primary screen, biochemical, FRET, protein-RNA interaction. inhibition, % at 8 µM. Rev peptide-RRE RNA binding. P05866. hit rate 0.79% among 97,000. AID 704, 2007;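 active = inhibition above the screen-wide mean plus 3 SD, cut at about 35% in these data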;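 also: 0% = median DMSO wells and 100% = median Neomycin B control wells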
Target sequence (P05866 whole entry, looked up): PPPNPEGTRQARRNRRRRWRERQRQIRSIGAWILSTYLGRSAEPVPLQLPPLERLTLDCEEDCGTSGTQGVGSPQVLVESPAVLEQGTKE
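Test system: Cy5-tagged RRE RNA duplex with fluorescein-tagged Rev peptide; Probe or stimulus: labelled Rev peptide; Schedule: 5 min preincubation and 15 min binding, 25 °C; Signal: FRET fluorescence readout; Evaluation: % inhibition from 671/540 nm acceptor-to-donor ratio, scaled between controls; Control set: DMSO and neomycin B.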
Numbers without * were called inactive; . = no result given. In the library only some 27% were active in any assay of this set; here they are far more common.

SMILES | CYP2C9 inh | CYP2C19 inhib | CYP2C9 activ | CYP2C19 activ | Cav32 inh | Rev-RRE block
Cc1cc(C)cc(C(=O)NC(CC(N)=O)c2ccc(NC3CCCCC3)c([N+](=O)[O-])c2)c1 (stereo unspecified) | . | . | . | . | 1.1 | .
CC(=O)Cn1c(N2CCC(Cc3ccccc3)CC2)nc2c1c(=O)[nH]c(=O)n2C | 16 | 50* | 0.8 | 0.5 | 1.6 | 6
O=C(NC12CC3CC(CC(C3)C1)C2)N1CCN(S(=O)(=O)c2ccc(Cl)cc2)CC1 | 5 | -4 | 0.9 | 1 | -7* | 8
Cc1ccc(NC(=O)CN2C(=O)S/C(=C\c3cc(C)n(C)c3C)C2=O)cc1 | 20 | 57* | 0.8 | 0.4 | . | -1
COC/C=C/C1=CC2=CC(=O)C(C)(OC(=O)c3cnc4ccccc4n3)C(=O)C2=CN1C1CCCC1 (stereo unspecified) | . | . | . | . | 0.97 | .
O=C(Nc1cccc(F)c1)c1ccc(S(=O)(=O)NCC2CCCO2)cc1 (stereo unspecified) | 56* | 35 | 0.4 | 0.7 | -5.3* | 0
CCn1c(CN2CCCCCC2=O)nnc1SCc1cnc(-c2ccccc2)s1 | 32 | 37 | 0.7 | 0.6 | 0.27 | 11
Cc1nc(N)c(C#N)c(-c2ccccc2)c1C | 22 | 17 | 0.8 | 0.8 | -0.25 | 5
O=C(NC1CCCCC1)C(c1ccc2ncccc2c1)N(Cc1ccccc1)C(=O)c1ccc2c(c1)OCCO2 (stereo unspecified) | 67* | 80* | 0.3 | 0.2 | -0.97 | 1
O=C(Nc1ccccc1)C1=C[C@@H](c2coc3ccccc3c2=O)C[C@@H](OCCCCO)O1 | . | . | . | . | -0.7 | .
CCCC(C)C1C(C#N)=C(N)Oc2cc(C)oc(=O)c21 (stereo unspecified) | . | . | . | . | . | 6
Cc1ccc2c(c1)cc(CN(CCc1ccccc1)C(=O)N1CCOCC1)c1nnnn12 | 64* | 53* | 0.4 | 0.5 | 0.33 | 7
COc1ccc(C2CC(=O)C=C(NCCC(C)C)C2)cc1 (stereo unspecified) | . | . | . | . | 0.072 | 7
COc1cc(-c2nnc(SCC(=O)/C(C#N)=C(\C)N)o2)cc(OC)c1OC | 41 | 24 | 0.6 | 0.8 | 0.23 | 0
Cc1cccc(NC(=O)c2oc3c(c2C)C(=O)CC(C)(C)C3)n1 | 18 | 4 | 0.8 | 1 | -0.28 | 7
O=C(CSC1=NCCS1)N1CCc2ccccc21 | 63* | 49 | 0.4 | 0.5 | -0.58 | 3
Cc1onc(-c2ccccc2)c1C(=O)N1CCc2ccccc21 | 41 | 90* | 0.6 | 0.1 | -1.1 | 5
Cn1c(NC(=O)C2CCCO2)cc(=O)n(C)c1=O (stereo unspecified) | 66* | 23 | 0.3 | 0.8 | 0.39 | .
COc1ccccc1CNc1nc2nc(C)c(C)c(=O)n2[nH]1 | 70* | 14 | 0.3 | 0.9 | -1.3 | 5
Cn1c(C(=O)NCc2ccccn2)cc2c(=O)n3ccccc3nc21 | . | . | . | . | 1 | 3
COc1cccc(-n2nnnc2SCC(=O)Nc2nc3c(s2)CCCC3)c1 | . | . | . | . | -0.93 | 12
Cc1cccc(NCN2C(=O)c3ccccc3C2=O)c1 | 12 | 2 | 0.9 | 1 | 0.71 | 4
Cc1ccn2c(/C=N/OCc3cccc(F)c3)c(-c3ccc(Cl)cc3)nc2c1 | 36 | 6 | 0.6 | 0.9 | -2.1 | 6
N#Cc1ccccc1NCc1ccccc1 | 7 | 33 | 0.9 | 0.7 | -0.46 | -1
COc1ccc(N2CCCCn3c2nc2c3c(=O)n(C)c(=O)n2C)cc1 | 36 | 32 | 0.6 | 0.7 | 1.2 | -3
SMILES | CYP2C9 inh | CYP2C19 inhib | CYP2C9 activ | CYP2C19 activ | Cav32 inh | Rev-RRE block
COc1ccc(CC(=O)NCc2ccc3c(c2)OCO3)cc1 | 69* | 97* | 0.3 | 0 | -0.67 | 3
COc1cccc(CNc2ccc(F)c(Cl)c2)c1OC | 10 | 47 | 0.9 | 0.5 | -2.4 | 5
CS(=O)(=O)N1CCN(c2ccccc2NC(=O)c2cccnc2)CC1 | -2 | 3 | 1 | 1 | -0.13 | 5
COC(=O)c1nnn(CC(=O)Nc2cc(Cl)ccc2C)c1C(=O)OC | 54* | 55* | 0.5 | 0.4 | -1.1 | 6
CCOc1cc(C)c(C(C)C)cc1S(=O)(=O)NCc1ccccn1 | -12 | 22 | 1.1 | 0.8 | 1.5 | 0
CC(C)Nc1nc(NC(C)C)nc(OCCOC(=O)Nc2ccccc2)n1 | 30 | 30 | 0.7 | 0.7 | -5.3 | 8
CCC(C)C(NC(=O)OCc1ccccc1)C(=O)OCN1C(=O)c2ccccc2C1=O (stereo unspecified) | -23 | 25 | 1.2 | 0.8 | -5.1* | 1
CCC(=O)Nc1nc2n(n1)C(c1ccc(OC)cc1)C=C(c1ccccc1)N2 (stereo unspecified) | 14 | 20 | 0.9 | 0.8 | -2.1 | 45*
CCOC(=O)c1cc(NC(=O)CSc2nnc(CN3CCOCC3)n2C)ccc1Cl | . | . | . | . | 1.7 | 11
CC(=O)NCc1ccc(-c2csc(N)n2)s1 | 11 | -2 | 0.9 | 1 | -0.17 | 1
COc1ccc(NC(=O)CSc2nnc(N)s2)cc1 | 10 | 1 | 0.9 | 1 | -0.37 | 3
CCc1nc(N)c(C#N)c(-c2ccncc2)c1C | 73* | 100* | 0.3 | 0 | 0.24 | 8
C/C(Cc1ccccc1)=N\NC(=O)CCCCCC(=O)N/N=C(\C)Cc1ccccc1 | 10 | 57* | 0.9 | 0.4 | -0.49 | -3
COCCN(CCOC)Cc1cc(=O)oc2cc3c(cc12)CCC3 | 49 | 77* | 0.5 | 0.2 | 0.016 | -1
O=C(NCc1ccc2c(c1)OCO2)c1ccc(C2SCC(=O)N2Cc2ccco2)cc1 (stereo unspecified) | 98* | 67* | 0 | 0.3 | -1.3 | -2
COc1ccccc1OCc1nnc(SCC(=O)c2cc(Cl)ccc2OC)o1 | -156 | 8 | 2.6* | 0.9 | -0.63 | 2
O=C1CC2(CON=C2c2ccc(F)cc2)C(=O)N1c1ccc(F)cc1 (stereo unspecified) | 51* | 89* | 0.5 | 0.1 | 1 | 4
COc1cccc(NC(=O)CN2CCN(c3ccccc3F)CC2)c1 | 67* | 62* | 0.3 | 0.4 | . | 2
CCc1cc2c(SCC(=O)c3ccc(C)cc3)ncnc2s1 | . | . | . | . | -0.66 | 12
CS(=O)(=O)N(CC(=O)NCc1ccco1)c1ccccc1Cl | 22 | 21 | 0.8 | 0.8 | 0.044 | 8
O=C1c2ccccc2C2(c3ccccc3)NCCN12 (stereo unspecified) | 8 | 8 | 0.9 | 0.9 | -0.59 | .
